# Measured values taken from ChEMBL document CHEMBL1165943, “Design and synthesis of new anticancer pyrimidines with multiple-kinase inhibitory effect” (Bioorg Med Chem, 2010).
# How the values were obtained:
# Assay type in all cases: functional
# [1] = system: CCRF-CEM; experiment: Cytotoxicity against human CCRF-CEM cells assessed as cell growth at 10 uM; conditions: for growth at 10 µM: Homo sapiens, CCRF-CEM, read-out: Activity
# Method in brief: (§1)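 Single-concentration screen at 10 μM across the 60-cell-line panel (nine tissue types); growth percentage recorded per cell line, with inhibition taken as 100 minus growth percentage.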
# [2] = system: HL-60(TB); experiment: Cytotoxicity against human HL-60(TB) cells assessed as cell growth at 10 uM; conditions: for growth at 10 µM: Homo sapiens, HL-60, read-out: Activity
# Method in brief: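 Single-concentration 10 µM screen of HL-60(TB) within the 60-line panel, grown in RPMI 1640 with 5% FBS. The drug from DMSO stock is incubated 48 h at 37 °C, settled cells are TCA-fixed and SRB-stained, and absorbance is read at 515 nm. Percent growth is reported, and inhibition % is taken as 100 minus growth %.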
# [3] = system: MOLT-4; experiment: Cytotoxicity against human MOLT4 cells assessed as cell growth at 10 uM; conditions: for growth at 10 µM: Homo sapiens, MOLT-4, read-out: Activity
# Method in brief: (§2)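 Single-dose screen at 10 μM across the 60-cell-line panel. Cells grown in RPMI 1640 with 5% FBS and 2 mM L-glutamine, seeded at 5,000–40,000 cells/well according to doubling time, and treated 24 h later. Exposure lasted 48 h at 37 °C, 5% CO₂. Adherent cells were fixed with cold TCA, suspension cells were fixed settled, and both were stained with SRB and read at 515 nm. Growth % was recorded, with inhibition % = 100 − growth %.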
# [4] = Cytotoxicity against human […] cells assessed as cell growth at 10 uM; conditions: for growth at 10 µM: Homo sapiens, RPMI8266, read-out: Activity; method in brief: as §2
# [5] = system: SR; experiment: Cytotoxicity against human SR cells assessed as cell growth at 10 uM; conditions: for growth at 10 µM: Homo sapiens, SR, read-out: Activity; method in brief: as §2
# [6] = system: A549; experiment: Cytotoxicity against human A549 cells assessed as cell growth at 10 uM; conditions: for growth at 10 µM: Homo sapiens, A549, read-out: Activity; method in brief: as §1
# [7] = system: HOP-92; experiment: Cytotoxicity against human HOP92 cells assessed as cell growth at 10 uM; conditions: for growth at 10 µM: Homo sapiens, HOP-92, read-out: Activity; method in brief: as §1
# [8] = system: NCI-H522; experiment: Cytotoxicity against human NCI-H522 cells assessed as cell growth at 10 uM; conditions: for growth at 10 µM: Homo sapiens, NCI-H522, read-out: Activity; method in brief: as §2
# [9] = system: SF-295; experiment: Cytotoxicity against human SF295 cells assessed as cell growth at 10 uM; conditions: for growth at 10 µM: Homo sapiens, SF-295, read-out: Activity; method in brief: as §2
# [10] = system: SF-539; experiment: Cytotoxicity against human SF539 cells assessed as cell growth at 10 uM; conditions: for growth at 10 µM: Homo sapiens, SF-539, read-out: Activity; method in brief: as §2
# [11] = system: SNB-75; experiment: Cytotoxicity against human SNB75 cells assessed as cell growth at 10 uM; conditions: for growth at 10 µM: Homo sapiens, SNB-75, read-out: Activity; method in brief: as §2
# [12] = system: U-251; experiment: Cytotoxicity against human U251 cells assessed as cell growth at 10 uM; conditions: for growth at 10 µM: Homo sapiens, U-251, read-out: Activity; method in brief: as §2
# [13] = system: LOX IMVI; experiment: Cytotoxicity against human LOXIMVI cells assessed as cell growth at 10 uM; conditions: for growth at 10 µM: Homo sapiens, LOX IMVI, read-out: Activity; method in brief: as §2
# [14] = system: M14; experiment: Cytotoxicity against human M14 cells assessed as cell growth at 10 uM; conditions: for growth at 10 µM: Homo sapiens, M14, read-out: Activity; method in brief: as §2
# [15] = system: SK-MEL-28; experiment: Cytotoxicity against human SK-MEL-28 cells assessed as cell growth at 10 uM; conditions: for growth at 10 µM: Homo sapiens, SK-MEL-28, read-out: Activity; method in brief: as §2
# [16] = system: ACHN; experiment: Cytotoxicity against human ACHN cells assessed as cell growth at 10 uM; conditions: for growth at 10 µM: Homo sapiens, ACHN, read-out: Activity; method in brief: as §1
# [17] = system: CAKI-1; experiment: Cytotoxicity against human Caki1 cells assessed as cell growth at 10 uM; conditions: for growth at 10 µM: Homo sapiens, CAKI-1, read-out: Activity; method in brief: as §1
# [18] = system: RXF 393; experiment: Cytotoxicity against human RXF393 cells assessed as cell growth at 10 uM; conditions: for growth at 10 µM: Homo sapiens, RXF 393, read-out: Activity; method in brief: as §2
# [19] = system: SN12C; experiment: Cytotoxicity against human SN12C cells assessed as cell growth at 10 uM; conditions: for growth at 10 µM: Homo sapiens, SN12C, read-out: Activity; method in brief: as §2
# [20] = system: DU-145; experiment: Cytotoxicity against human DU145 cells assessed as cell growth at 10 uM; conditions: for growth at 10 µM: Homo sapiens, DU-145, read-out: Activity; method in brief: as §1
# [21] = system: SNB-19; experiment: Cytotoxicity against human SNB19 cells assessed as cell growth at 10 uM; conditions: read-out: Activity; method in brief: as §2
# [22] = system: MDA-MB-435; experiment: Cytotoxicity against human MDA-MB-435 cells assessed as cell growth at 10 uM; conditions: read-out: Activity; method in brief: as §2
# [23] = Cytotoxicity against human Hs 578T cells assessed as cell growth at 10 uM; conditions: read-out: Activity; method in brief: as §1
SMILES,growth at 10 µM [14],growth at 10 µM [15],growth at 10 µM [16],growth at 10 µM [17],growth at 10 µM [20],growth at 10 µM [1],growth at 10 µM [2],growth at 10 µM [3],growth at 10 µM [5],growth at 10 µM [6],growth at 10 µM [7],growth at 10 µM [8],growth at 10 µM [9],growth at 10 µM [10],growth at 10 µM [21],growth at 10 µM [11],growth at 10 µM [12],growth at 10 µM [13],growth at 10 µM [22],growth at 10 µM [23],other results
CC(=O)c1ccccc1-c1ccc(-c2ccnc(NC(=O)Nc3cc(C(F)(F)F)cc(C(F)(F)F)c3)n2)cn1.Cl,98.2%,103%,91%,78.4%,109%,–,–,–,–,–,–,–,–,–,–,–,–,–,–,–,Activity [1]: 88.36%; Activity [2]: 98.79%; Activity [3]: 93.09%; Activity [4]: 75.92%; Activity [5]: 97.1%; Activity [6]: 93.55%; Activity [7]: 101%; Activity [8]: 77.27%; Activity [9]: 80.92%; Activity [10]: 91.97%; Activity [11]: 77.47%; Activity [12]: 86.33%; Activity [13]: 94.42%; Activity [18]: 130.46%; growth at 10 µM [19]: 88.4%
O=C(Nc1cc(C(F)(F)F)cc(C(F)(F)F)c1)Nc1nccc(-c2ccc(Nc3ccccc3)nc2)n1,94.2%,99.8%,93%,102%,126%,96.8%,99.7%,96.6%,84.6%,105%,116%,94.3%,137%,96.4%,109%,90.1%,113%,112%,129%,102%,growth at 10 µM [4]: 102%; growth at 10 µM [19]: 106%
CC(=O)c1ccc(-c2ccc(-c3ccnc(Nc4cc(C(F)(F)F)cc(C(F)(F)F)c4)n3)cn2)cc1,109%,95.8%,103%,97.4%,114%,99.4%,107%,91%,96.5%,104%,103%,102%,110%,89.7%,110%,78.3%,101%,97.8%,115%,110%,growth at 10 µM [4]: 97.8%; growth at 10 µM [18]: 113%; growth at 10 µM [19]: 93.6%
FC(F)(F)c1cc(Nc2nccc(-c3cccnc3)n2)cc(C(F)(F)F)c1,116%,115%,102%,91.5%,106%,–,101%,95%,87.8%,93.8%,–,86.5%,103%,97.1%,94%,95.3%,98.7%,100%,102%,103%,growth at 10 µM [18]: 79%; growth at 10 µM [19]: 88%
CC(=O)c1ccccc1-c1ccc(-c2ccnc(NC(=O)Nc3cc(C(F)(F)F)cc(C(F)(F)F)c3)n2)cn1,–,–,–,–,–,79.3%,101%,88.3%,–,86.8%,89.9%,90.1%,–,87%,91.5%,72%,85.1%,–,98.1%,–,Activity [4]: 98.17%; Activity [5]: 19.97%; Activity [9]: 110.95%; Activity [13]: 65.57%; Activity [14]: 102.28%; Activity [15]: 109.71%; Activity [16]: 88.77%; Activity [17]: 81.28%; Activity [18]: 104.4%; Activity [19]: 96.07%; Activity [20]: 91.19%
FC(F)(F)c1cc(Nc2nccc(-c3ccc(Nc4ccccc4)nc3)n2)cc(C(F)(F)F)c1,111%,110%,91.3%,98%,111%,96.6%,105%,87.6%,90%,96.2%,100%,96.5%,112%,94.9%,91.6%,86.5%,104%,103%,108%,101%,growth at 10 µM [4]: 98.3%; growth at 10 µM [18]: 107%
Cc1cc(-c2cccnc2)nc(NC(=O)c2cccc(C(F)(F)F)c2)n1,109%,108%,105%,83.6%,101%,94.8%,97%,96.6%,106%,97.4%,107%,91.9%,101%,99.3%,90.8%,93.5%,97%,103%,100%,107%,growth at 10 µM [4]: 98.6%; growth at 10 µM [18]: 90.8%; growth at 10 µM [19]: 95.3%
FC(F)(F)c1cc(Nc2nccc(-c3ccc(-c4ccccc4)nc3)n2)cc(C(F)(F)F)c1,81.4%,109%,96%,91.6%,109%,89.7%,113%,93.4%,97.8%,97.3%,89.7%,83.3%,114%,95.8%,109%,86.8%,99.1%,98.8%,109%,94.8%,growth at 10 µM [4]: 96.2%; growth at 10 µM [18]: 143%; growth at 10 µM [19]: 86.1%
Cc1ccc(Nc2nc(C)cc(-c3cccnc3)n2)c(C)c1,114%,108%,108%,88.8%,99.5%,95.4%,98.5%,91.4%,94.4%,90.3%,86.9%,90.6%,98.3%,89.7%,101%,85.3%,92.2%,102%,95.4%,95.9%,growth at 10 µM [4]: 86.7%; growth at 10 µM [18]: 90.7%; growth at 10 µM [19]: 91.2%
c1ccc(-c2ccc(-c3ccnc(Nc4ccc(N(c5ccccc5)c5ccccc5)cc4)n3)cn2)cc1,90.2%,118%,96.5%,83.7%,115%,73.1%,91.8%,91.2%,38.7%,77.1%,151%,94%,124%,84.2%,135%,102%,87.2%,131%,98.5%,76.8%,growth at 10 µM [4]: 110%; growth at 10 µM [18]: 99.4%
